One may read the IC50 as the concentration needed to halve the response being measured. By inhibition in vivo is commonly meant the percentage by which the read-out fell short of the control. A low value points to little suppression. Usually Ki stands for the dissociation constant of the complex between target and ligand, obtained from inhibition or displacement.

The target in assay [1] is Mitogen-activated protein kinase 14 (Homo sapiens, UniProt Q16539). Briefly: Inhibition of p38alpha.
Assay [2] deals with PBMC. Briefly: Inhibition of LPS-stimulated TNFalpha production in human PBMCs. The format is functional, cell-based. Summed up: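 PBMCs from heparinized healthy-volunteer blood isolated by Ficoll-Hypaque and resuspended at 5 × 10⁶/mL in RPMI with 10% FBS. Cells preincubated with compound for 5 min at rt, then stimulated with LPS (200 ng/mL stock) for 6 h at 37 °C. TNF-α in medium measured by ELISA. IC50 derived by linear regression.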

In assay [3] the test system is Mus musculus. Briefly: Inhibition of LPS-induced TNFalpha production in BALB/c mouse at 10 mg/kg, po relative to control. The format is functional. In short, it runs like this:
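Female BALB/c mice, 6–8 weeks old, n = 8 per group, given 10 mg/kg by oral gavage in PEG 300; vehicle controls received PEG300 alone. LPS (E. coli O111:B4, 50 µg/kg) given ip 30 min after dosing. Blood taken 90 min after LPS and serum TNF-α measured by ELISA. Inhibition relative to vehicle, means SD, ANOVA.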

Molecules are shown by their SMILES.

Mitogen-activated protein kinase 14, sequence (Q16539 whole entry): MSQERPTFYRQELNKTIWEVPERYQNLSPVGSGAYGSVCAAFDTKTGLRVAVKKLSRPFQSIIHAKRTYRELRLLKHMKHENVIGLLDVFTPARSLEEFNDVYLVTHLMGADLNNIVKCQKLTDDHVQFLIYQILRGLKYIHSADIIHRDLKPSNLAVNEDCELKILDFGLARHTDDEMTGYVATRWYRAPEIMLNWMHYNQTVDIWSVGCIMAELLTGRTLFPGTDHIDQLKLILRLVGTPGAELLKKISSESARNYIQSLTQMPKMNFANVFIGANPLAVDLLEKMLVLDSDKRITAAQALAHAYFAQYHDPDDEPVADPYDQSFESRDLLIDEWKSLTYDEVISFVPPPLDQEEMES

In the case of `CCNC(=O)c1cn2ncnc(Nc3cc(NC(=O)c4cccc(N5CCN(C)CC5)c4)ccc3C)c2c1C`, the IC50 in assay [1] worked out at 924 nM. This counts as sub-micromolar. In assay [2], `CCNC(=O)c1cn2ncnc(Nc3cc(NC(=O)c4cccc(N5CCOCC5)c4)ccc3C)c2c1C` registered an IC50 of 45 nM. Testing at 10 mg/kg in assay [3] gave an inhibition in vivo of 84%. This compound registered an inhibition constant (Ki) in assay [1] of 0.98 nM. Turning to `Cc1ccc(NC(=O)c2cc(F)cc(N3CCOCC3)c2)cc1Nc1ncnn2cc(C(=O)NCCN(C)C)c(C)c12`, the IC50 in assay [2] stood at 18 nM; in assay [1] it was 10 nM.

In the case of `Cc1ccc(NC(=O)c2ccnc(N3CCOCC3)c2)cc1Nc1ncnn2cc(C(=O)N[C@@H](C)c3ccccc3)c(C)c12`, half-maximal inhibition in assay [2] (IC50) required 43 nM. Further, the inhibition in vivo at 10 mg/kg in assay [3] was found to be 89%. The compound `Cc1ccc(NC(=O)c2ccc(C#N)cc2)cc1Nc1ncnn2cc(C(=O)N[C@@H](C)c3ccccc3)c(C)c12` had an IC50 in assay [2] of 11 nM. Besides, affinity in assay [1] was put at a Ki of 3.4 nM.

In the case of `Cc1ccc(NC(=O)c2c(Cl)cccc2Cl)cc1Nc1ncnn2cc(C(=O)N[C@@H](C)c3ccccc3)c(C)c12`, in assay [1], the half-inhibitory concentration (IC50) was > 1000 nM. As to `CCOC(=O)c1cn2ncnc(Nc3cc(NC(=O)c4cc(F)cc(N5CCOCC5)c4)ccc3C)c2c1C`, the IC50 in assay [2] worked out at 4 nM; in assay [1], 2 nM.

Regarding `Cc1ccc(NC(=O)c2cc(F)cc(N3CCOCC3)c2)cc1Nc1ncnn2cc(C(=O)N(C)C)c(C)c12`, the IC50 in assay [2] stood at 212 nM; in assay [1] it was 63 nM. The corresponding values for `CNC(=O)c1cn2ncnc(Nc3cc(NC(=O)c4cc(F)cc(N5CCOCC5)c4)ccc3C)c2c1C` are 14 nM and 4 nM. For the compound `Cc1ccc(NC(=O)c2cc(F)cc(N3CCOCC3)c2)cc1Nc1ncnn2cc(C(N)=O)c(C)c12`, the 50% inhibitory concentration (IC50) in assay [2] was found to be 19 nM; in assay [1], 3 nM. For `Cc1ccc(NC(=O)c2cc(F)cc(N3CCOCC3)c2)cc1Nc1ncnn2cc(C(=O)O)c(C)c12`, the figures for the concentration for half-maximal inhibition (IC50) in assay [2] and in assay [1] were > 1000 nM and 1 nM, respectively. The corresponding values for `CCNC(=O)c1cn2ncnc(Nc3cc(NC(=O)c4ccc(C#N)cc4)ccc3C)c2c1C` are 46 nM and 23 nM. For `Cc1ccc(NC(=O)c2ccccc2)cc1Nc1ncnn2cc(C(=O)N[C@@H](C)c3ccccc3)c(C)c12` the same measures were 52 nM and 19 nM.

Regarding `Cc1ccc(NC(=O)c2cc(F)cc(N3CCOCC3)c2)cc1Nc1ncnn2cc(C(=O)NC(C)C)c(C)c12`, the half-inhibitory concentration (IC50) came out at 6 nM in assay [2] and 5 nM in assay [1].

In turn, `Cc1ccc(NC(=O)c2cc(F)cc(N3CCOCC3)c2)cc1Nc1ncnn2cc(C(=O)N[C@@H](C)c3ccccc3)c(C)c12` had an IC50 in assay [2] of 2 nM. Further, the inhibition constant Ki in assay [1] was determined as 0.54 nM. Take `COC[C@H](C)NC(=O)c1cn2ncnc(Nc3cc(NC(=O)c4ccc(C#N)cc4)ccc3C)c2c1C`: the half-maximal inhibitory concentration (IC50) in assay [2] worked out at 65 nM.

Take `Cc1ccc(NC(=O)c2cc(F)cc(N3CCOCC3)c2)cc1Nc1ncnn2ccc(C)c12`: the IC50 in assay [2] was 98 nM; in assay [1], 27 nM. The compound `CCNC(=O)c1cn2ncnc(Nc3cc(NC(=O)c4cc(F)cc(N5CCOCC5)c4)ccc3C)c2c1C` returned an IC50 in assay [2] of 2 nM. In assay [1], this compound registered a Ki of 0.42 nM.

As for `CCNC(=O)c1cn2ncnc(Nc3cc(NC(=O)c4ccnc(N5CCOCC5)c4)ccc3C)c2c1C`, the concentration for half-maximal inhibition (IC50) in assay [2] is 287 nM; in assay [1], 2 nM.

With `Cc1ccc(C(=O)Nc2ccc(C)c(Nc3ncnn4cc(C(=O)N[C@@H](C)c5ccccc5)c(C)c34)c2)cc1`, the half-maximal inhibitory concentration (IC50) in assay [2] worked out at 313 nM; in assay [1], 13 nM. On to `Cc1ccc(NC(=O)c2cc(C(F)(F)F)cc(C(F)(F)F)c2)cc1Nc1ncnn2cc(C(=O)N[C@@H](C)c3ccccc3)c(C)c12`, for which, in assay [1], the half-inhibitory concentration (IC50) was > 1000 nM. As to `CCNC(=O)c1cn2ncnc(Nc3cc(NC(=O)c4cccc(N5CCCC5=O)c4)ccc3C)c2c1C`, the IC50 came out at 633 nM in assay [2] and 16 nM in assay [1]. The corresponding values for `CCNC(=O)c1cn2ncnc(Nc3cc(NC(=O)c4cccc(-n5ccnc5)c4)ccc3C)c2c1C` are 126 nM and 7 nM. The corresponding values for `Cc1cccc(C(=O)Nc2ccc(C)c(Nc3ncnn4cc(C(=O)N[C@@H](C)c5ccccc5)c(C)c34)c2)c1` are 259 nM and 94 nM. As for `Cc1ccc(NC(=O)c2cccc(C(F)(F)F)c2)cc1Nc1ncnn2cc(C(=O)N[C@@H](C)c3ccccc3)c(C)c12`, the IC50 in assay [2] came to 72 nM; in assay [1], 32 nM.

In assay [2], `Cc1ccc(NC(=O)c2cccc(N3CCOCC3)c2)cc1Nc1ncnn2cc(C(=O)N[C@@H](C)c3ccccc3)c(C)c12` yielded a concentration for half-maximal inhibition (IC50) of 29 nM. The inhibition in vivo at 10 mg/kg in assay [3] was 87%.

On to `COC[C@H](C)NC(=O)c1cn2ncnc(Nc3cc(NC(=O)c4cccc(N5CCOCC5)c4)ccc3C)c2c1C`, for which the values for the IC50 in assay [2] and in assay [1] were 29 nM and 12 nM, respectively. On to `CCNC(=O)c1cn2ncnc(Nc3cc(NC(=O)c4cccc(-n5cccn5)c4)ccc3C)c2c1C`, for which the IC50 in assay [1] stood at 123 nM. Take `Cc1ccc(NC(=O)c2ccncc2)cc1Nc1ncnn2cc(C(=O)N[C@@H](C)c3ccccc3)c(C)c12`: the half-maximal inhibitory concentration (IC50) was 117 nM in assay [2] and 14 nM in assay [1]. Regarding `CCCNC(=O)c1cn2ncnc(Nc3cc(NC(=O)c4cc(F)cc(N5CCOCC5)c4)ccc3C)c2c1C`, the IC50 in assay [2] worked out at 4 nM; in assay [1] it was 5 nM. For `Cc1ccc(NC(=O)c2cc(F)cc(N3CCOCC3)c2)cc1Nc1ncnn2cc(C(=O)N[C@H](C)c3ccccc3)c(C)c12` the same measures were 48 nM and 23 nM.

The compound `COC[C@H](C)NC(=O)c1cn2ncnc(Nc3cc(NC(=O)c4cc(F)cc(N5CCOCC5)c4)ccc3C)c2c1C` (stereo in doubt; 16) had an IC50 in assay [1] of 2 nM. In the case of `COC[C@H](C)NC(=O)c1cn2ncnc(Nc3cc(NC(=O)c4cc(F)cc(N5CCOCC5)c4)ccc3C)c2c1C` (stereo in doubt; 39), the half-inhibitory concentration (IC50) in assay [2] came to 7 nM; in assay [1] it was 2 nM.
